Measurements as given in ChEMBL document CHEMBL4340532, “Design, synthesis, and biological evaluation of novel 2'-deoxy-2'-fluoro-2'-C-methyl 8-azanebularine derivatives as potent anti-HBV agents” (Bioorg Med Chem Lett, 2019).

Experiments:
[1] = Cytotoxicity against human HepG2 cells supplemented with fresh medium containing compound every 3 days for 9 days measured post-last dose by MTT assay; type: cell-based
Summary of the method: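 HepG2 cells were exposed to compound for 3 or 9 days and viability was read by MTT assay. CC50 is the concentration causing 50% cytotoxicity. Results are mean ± SD of three experiments.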

Hepatitis B virus [2] = assay: Antiviral activity against Hepatitis B virus infected in human HepG2.2.15 cells assessed as inhibition of HBeAg secretion at 20 uM supplemented with fresh medium containing compound every 3 days for 6 days and measured on day 9 by ELISA relative to control; type: functional
Summary of the method: (§1)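 HepG2.2.15 cells were exposed to compound for up to 9 days. The initial screen used 20 µM for 9 days, with lamivudine (20 µM) as positive control. Follow-up used 10, 20 or 40 µM sampled at days 3, 6 and 9. HBsAg and HBeAg were quantified in culture supernatant by ELISA and compared with a no-drug control. Results are mean ± SD of three experiments.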

Hepatitis B virus [3] = assay: Antiviral activity against Hepatitis B virus infected in human HepG2.2.15 cells assessed as inhibition of HBsAg secretion at 20 uM supplemented with fresh medium containing compound every 3 days for 6 days and measured on day 9 by ELISA relative to control; type: functional; summary of the method: as §1

| Compound | CC50 at 216 h [1] [µM] | inhibition (INH) (Hepatitis B virus [2]) [%] | inhibition (INH) (Hepatitis B virus [3]) [%] |
| --- | --- | --- | --- |
| C[C@@]1(F)[C@H](O)[C@@H](CO)O[C@H]1n1nnc2c(Nc3ccccc3)ncnc21 | 501 | 17.7 | 14.8 |
| C[C@@]1(F)[C@H](O)[C@@H](CO)O[C@H]1n1nnc2c(=O)[nH]cnc21 | > 600 | 7.4 | 8.5 |
